Results collected from several papers.
Compare with care: the assays were run in different laboratories.
RPS6KA3: Ribosomal protein S6 kinase alpha-3 (RPS6KA3, Homo sapiens, UniProt P51812)
RPS6KA3 C-terminal kinase domain: Ribosomal protein S6 kinase alpha-3, C-terminal kinase domain (RPS6KA3, Homo sapiens, UniProt P51812)
RPS6KA3 N-terminal kinase domain: Ribosomal protein S6 kinase alpha-3, N-terminal kinase domain (RPS6KA3, Homo sapiens, UniProt P51812)

| SMILES | target | assay | test system | conditions | endpoint | value |
| --- | --- | --- | --- | --- | --- | --- |
| N#CCCc1ccc2c(c1)-c1[nH]c3ccc([N+](=O)[O-])cc3c1CC(=O)N2 | RPS6KA3 | cell-free assay | – | 0.5 µM | remaining signal | 28.6% |
| CC(C)(C)C(=O)c1sc(NC2CCCCC2)nc1N | RPS6KA3 | enzyme activity, inhibitor | – | 10 µM | remaining activity | 104% |
| c1cnn2ncc(-c3ccnc(N4CCC45COC5)n3)c2c1 | RPS6KA3 C-terminal kinase domain | binding, competition with immobilised ligand | – | 1 µM | remaining binding | 100% |
| COc1ccc2c(c1)O[C@H](c1ccc(OC)c(OC)c1)C[C@@H]2NC(=O)C1(c2ccc3c(c2)OC(F)(F)O3)CC1 | RPS6KA3 C-terminal kinase domain | cell-free assay, competition with immobilised ligand | – | 1 µM | remaining binding | 93% |
| COc1cc(Cl)c(C(=O)N[C@@H](CN[C@H]2CC[C@@H](N)CC2)Cc2ccc(C#N)cc2)cc1-c1ccc(CN[C@H](C)c2ccc(C)cc2)o1 | RPS6KA3 | enzyme activity, inhibitor | – | 1 µM | remaining activity | 72% |
| C[C@@H]1CCN(c2nccc(-c3cnn4ncccc34)n2)C1 | RPS6KA3 C-terminal kinase domain | binding, competition with immobilised ligand | – | 1 µM | remaining binding | 98% |
| CCCS(=O)(=O)Nc1ccc(F)c(C(=O)c2c[nH]c3ncc(-c4ccc(Cl)cc4)cc23)c1F | RPS6KA3 | enzyme activity, inhibitor | – | 1 µM | inhibition | < 10% |
| N[C@H]1CCN(c2nccc(-c3cnn4ncccc34)n2)C1 | RPS6KA3 C-terminal kinase domain | binding, competition with immobilised ligand | – | 1 µM | remaining binding | 40% |
| Cc1ccc(NC(=O)c2ccc(C)c(C(F)(F)F)c2)cc1C#Cc1nn(C2CCC(O)CC2)c2ncnc(N)c12 (stereo not drawn) | RPS6KA3 | cell-free assay | – | 10 µM | remaining signal | 44% |
| O=C(NCc1ncc(C(F)(F)F)cc1Cl)c1ccc2c(c1)C1(CCS(=O)(=O)CC1)[C@@H](C1CC1)N2S(=O)(=O)c1ccc(F)cc1 | RPS6KA3 C-terminal kinase domain | cell-free assay, competition with immobilised ligand | – | 1 µM | remaining binding | 82% |
| Clc1ccc(Nc2nnc(Cc3ccncc3)c3ccccc23)cc1 | RPS6KA3 | cell-free assay | – | 0.5 µM | remaining signal | 101% |
| CCOc1cc(-c2nncn2C)ccc1Nc1ncc2cc(C)nc(NCC(C)(C)C)c2n1 | RPS6KA3 | enzyme activity, inhibitor, FRET | – | 1 µM | inhibition | 18% |
| CC1CCCN1c1nccc(-c2cnn3ncccc23)n1 (stereo not drawn) | RPS6KA3 N-terminal kinase domain | binding, competition with immobilised ligand | – | 1 µM | remaining binding | 100% |
| CC(C)(C)c1nc(-c2cccc(NS(=O)(=O)c3c(F)cccc3F)c2F)c(-c2ccnc(N)n2)s1 | RPS6KA3 | enzyme activity, inhibitor, radiometric | – | 1 µM | remaining activity | 77% |
| O=C1Nc2ccc(Cl)cc2C1=Cc1cc(Cl)c(O)c(Cl)c1 | RPS6KA3 | cell-free assay | – | 0.5 µM | remaining signal | 96% |
| Cc1nc(N2CC[C@@H](O)C2)ncc1-c1cc(C(F)(F)F)cc2[nH]ncc12 | RPS6KA3 C-terminal kinase domain | binding, competition with immobilised ligand | – | 1 µM | remaining binding | 58% |
| FC(F)c1nc2ccccc2n1-c1nc(N2CCOCC2)nc(N2CCOCC2)n1 | RPS6KA3 | enzyme activity, inhibitor | – | 10 µM | remaining activity | 83% |
| CN(CCCC(F)(F)F)c1nccc(-c2cnn3ncccc23)n1 | RPS6KA3 N-terminal kinase domain | binding, competition with immobilised ligand | – | 1 µM | remaining binding | 100% |
| CNc1cc(Oc2cc(C(=O)Nc3cc(N4CCN(C)CC4)cc(C(F)(F)F)c3)ccc2C)ncn1 | RPS6KA3 C-terminal kinase domain | target engagement in cells, inhibitor, chemoproteomics | Huh-7 | 1 µM | inhibition | -50.6% |
| Nc1ncnc2occ(-c3ccc(NC(=O)Nc4cc(C(F)(F)F)ccc4F)cc3)c12 | RPS6KA3 C-terminal kinase domain | cell-free assay, inhibitor | – | 20 µM | remaining signal | 100% |
| Cn1cncc1C1=CN(c2ncnc3[nH]cnc23)CCS1 | RPS6KA3 | enzyme activity, inhibitor, radiometric | – | 2 µM | inhibition | 66% |

| SMILES | target | assay | test system | conditions | endpoint | value |
| --- | --- | --- | --- | --- | --- | --- |
| COc1cc2ncnc(Nc3ccc(Oc4ccccc4)c(C)c3C)c2cc1OC | RPS6KA3 | enzyme activity, inhibitor | – | 1 µM | inhibition | -1% |
| Cc1sc(C(=O)NC2COC2)cc1-n1cc(NC(=O)Nc2c(F)cccc2Cl)cn1 | RPS6KA3 | enzyme activity, inhibitor | – | 10 µM | remaining activity | 73% |
| Cc1ccc(Nc2nccc(N(C)c3ccc4c(C)n(C)nc4c3)n2)cc1S(N)(=O)=O | RPS6KA3 | enzyme activity, inhibitor | – | 10 µM | inhibition | 56% |
| CCOCCn1cc(C(=O)Nc2ccc(-n3nc(-c4cccnc4)cc3C(F)(F)F)cn2)ccc1=O | RPS6KA3 C-terminal kinase domain | cell-free assay, competition with immobilised ligand | – | 1 µM | remaining binding | 87% |
| Cc1cc(NC(=O)c2cccc3cc(-c4cccc5[nH]nc(N)c45)ccc23)ccc1F | RPS6KA3 | enzyme activity, inhibitor | – | 0.1 µM | activity vs control | 131% |
| C[C@H](c1ccc(F)cc1)N(Cc1cccc(C(=O)O)c1)C(=O)c1cnc2ccccc2c1 | RPS6KA3 C-terminal kinase domain | cell-free assay, competition with immobilised ligand | – | 1 µM | remaining binding | 89% |
| COc1cccc2c(NCc3ccccc3)nc(-n3c(N)nc4ccccc43)nc12 | RPS6KA3 N-terminal kinase domain | target engagement in cells, inhibitor, chemoproteomics | – | 20 mM | inhibition | 34.2% |
| CC/C(=N\NC(=O)NCc1cccc(O)c1)c1ccc(O)c(C)c1O | RPS6KA3 | enzyme activity, inhibitor | – | 0.1 µM | inhibition | 79.5% |
| CN(C)C1CCN(CC#Cc2nn(C3CCCC3)c3nc(NCc4ccccc4)ncc23)C1 (stereo not drawn) | RPS6KA3 | enzyme activity, inhibitor, FRET | – | 0.1 µM | inhibition | 5% |
| CCCOc1ccc(OC)c(F)c1C(=O)c1ccc(C(=O)N[C@@H]2CNC[C@H]2NC(=O)c2ccc3[nH]ncc3c2)cc1 | RPS6KA3 | enzyme activity, inhibitor | – | 10 µM | remaining activity | 12% |
| Nc1nc(Nc2ccccc2)sc1C(=O)c1c(F)cccc1F | RPS6KA3 | enzyme activity, inhibitor | – | 10 µM | remaining activity | 38% |
| COc1ccc2c(O[C@@H]3C[C@H]4C(=O)N[C@]5(C(=O)O)CC5/C=C\CCCCC[C@H](NC(=O)OC5CCCC5)C(=O)N4C3)cc(-c3csc(NC(=O)C(C)C)n3)nc2c1C (stereo partly drawn) | RPS6KA3 N-terminal kinase domain | cell-free assay, competition with immobilised ligand | – | 1 µM | remaining binding | 100% |
| COc1cc2ncnc(Nc3ccc(F)c(Cl)c3)c2cc1OCCCN1CCOCC1 | RPS6KA3 | cell-free assay | – | 0.5 µM | remaining signal | 100% |
| COc1cc(Nc2cnc(C#N)c(O[C@H](C)CN(C)C)n2)ncc1-c1cnn(C)c1 | RPS6KA3 | enzyme activity, inhibitor, radiometric | – | 1 µM | remaining activity | 9% |
| FC(F)(F)Oc1cccc(-c2cnc3ccc(-c4ccncc4)nn23)c1 | RPS6KA3 | enzyme activity, inhibitor, radiometric | – | 5 µM | activity vs control | 98% |
| CN(c1nccc(-c2cnn3ncccc23)n1)C1CC1 | RPS6KA3 N-terminal kinase domain | binding, competition with immobilised ligand | – | 1 µM | remaining binding | 100% |
| CCCOc1ccc([C@@H]2[C@@H](C(=O)O)[C@H](c3ccc4c(c3)OCO4)CN2CC(=O)Nc2c(CC)cccc2CC)cc1 | RPS6KA3 C-terminal kinase domain | cell-free assay, competition with immobilised ligand | – | 1 µM | remaining binding | 76% |
| CCCCNc1ncc2c(-c3ccc(F)cc3)nn(C[C@H]3CC[C@H](N)CC3)c2n1 | RPS6KA3 N-terminal kinase domain | target engagement in cells, inhibitor, chemoproteomics | – | 20 mM | inhibition | 32.6% |
| CNC(=O)c1cc(Oc2ccc(NC(=O)Nc3ccc(Cl)c(C(F)(F)F)c3)cc2)ccn1 | RPS6KA3 | enzyme activity, inhibitor | – | 10 µM | inhibition | 46% |
| Cc1ccc(C(=O)Nc2ccc(CN3CCN(C)CC3)c(C(F)(F)F)c2)cc1C#Cc1cnc2cccnn12 | RPS6KA3 | enzyme activity, inhibitor | – | 23.5 nM | remaining activity | 93% |
| O=C(NC[C@@H]1[C@H]2CN(C(=O)OCc3cc(C(F)(F)F)cc(C(F)(F)F)c3)C[C@@H]12)c1ccc2[nH]nnc2c1 | RPS6KA3 N-terminal kinase domain | cell-free assay, competition with immobilised ligand | – | 1 µM | remaining binding | 94% |
